CaV13 FRET inh: Primary screen for inhibitors of IQ motif and Ca2+-dependent inactivation inhibitor domain binding in CACNA1D, Förster resonance energy transfer in living cells, …. actives 0.098% (n = 340,000). AID 743397. inhibition, % at 12.3 µM. HEK cells, CFP/YFP FRET ICDI-IQ, plate reader, 10 min; percent FRET-ratio fall versus neutral wells;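 active means mean replicate inhibition of at least 30% and at least 1% of replicates passing that level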;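 further: 0% = median of the neutral control wells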
Arrestin-AP2 inh: inhibitors of human beta-arrestin and AP2 interaction; actives 0.31% (n = 340,000); FITC-arrestin peptide / GST-AP2 beads, flow cytometry; AP2 beta2 appendage carries R879A mutation; inhibition, % at 10 µM; AID 504490;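 active means inhibition above a set limit, near 3 SD of compounds lacking own fluorescence, cut at about 54% in these data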;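 further: plate controls were DMSO wells for no effect and 5 µM unlabelled arrestin peptide for full effect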
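system = GST-tagged AP2 beta2-adaptin appendage (R879A) on 4 µm glutathione beads | reagent = FITC-labelled arrestin peptide probe, 50 nM final | schedule = compound with beads 12 min RT, then probe 1 h RT | signal = HyperCyt-sampled flow cytometry, FL1 channel, ex 488/em 535 nm | read-out = percent response from loss of bead-bound FITC fluorescence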
ADAM17 inh: inhibitors of human ADAM17; P78536; recombinant ADAM17, EDANS/DABCYL FRET peptide cleavage; inhibition, % at 6.95 µM; actives 0.83% (n = 370,000); AID 720648;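 active means inhibition above the mean of compounds lying between control limits plus 3 SD, set per campaign, cut at about 8.5% in these data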;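 further: 0% = DMSO-only wells as the low control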
FAS TE block: FAS thioesterase (human) inhibition. AID 602261. inhibition, % at 15 µM. recombinant FAS-TE, OMFH fluorogenic substrate, fluorescence endpoint. P49327. actives 0.67% (n = 360,000);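 active means compounds whose normalised, plate-corrected inhibition of enzyme fluorescence in the single-dose primary screen is 50% or more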;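 further: 0% = DMSO with enzyme and 100% = substrate without enzyme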
ADAM10 inh: ADAM10 inhibition, QFRET primary screen; O14672; recombinant ADAM10, EDANS/DABCYL FRET peptide cleavage, 3 h; inhibition, % at 7 µM; actives 0.62% (n = 370,000); AID 720582;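 active means inhibition above a per-campaign cutoff equal to the mean of compounds falling between control-based bounds plus 3 SD, cut at about 20% in these data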;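 further: 0% = DMSO wells while the 100% control is not disclosed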
NRP1-CendR mod: modulators of CendR peptide binding to human neuropilin-1; actives 0.85% (n = 360,000); inhibition, % at 25 µM; O14786; AID 602438; FAM-RPARPAR peptide binding to NRP-1, fluorescence polarization;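 active means inhibition or corrected inhibition above about 18%, plus a signal ratio from 0.5 to 1.5, limit read from the data, passing the limit was not always enough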
Target sequence (O14786 whole entry, looked up): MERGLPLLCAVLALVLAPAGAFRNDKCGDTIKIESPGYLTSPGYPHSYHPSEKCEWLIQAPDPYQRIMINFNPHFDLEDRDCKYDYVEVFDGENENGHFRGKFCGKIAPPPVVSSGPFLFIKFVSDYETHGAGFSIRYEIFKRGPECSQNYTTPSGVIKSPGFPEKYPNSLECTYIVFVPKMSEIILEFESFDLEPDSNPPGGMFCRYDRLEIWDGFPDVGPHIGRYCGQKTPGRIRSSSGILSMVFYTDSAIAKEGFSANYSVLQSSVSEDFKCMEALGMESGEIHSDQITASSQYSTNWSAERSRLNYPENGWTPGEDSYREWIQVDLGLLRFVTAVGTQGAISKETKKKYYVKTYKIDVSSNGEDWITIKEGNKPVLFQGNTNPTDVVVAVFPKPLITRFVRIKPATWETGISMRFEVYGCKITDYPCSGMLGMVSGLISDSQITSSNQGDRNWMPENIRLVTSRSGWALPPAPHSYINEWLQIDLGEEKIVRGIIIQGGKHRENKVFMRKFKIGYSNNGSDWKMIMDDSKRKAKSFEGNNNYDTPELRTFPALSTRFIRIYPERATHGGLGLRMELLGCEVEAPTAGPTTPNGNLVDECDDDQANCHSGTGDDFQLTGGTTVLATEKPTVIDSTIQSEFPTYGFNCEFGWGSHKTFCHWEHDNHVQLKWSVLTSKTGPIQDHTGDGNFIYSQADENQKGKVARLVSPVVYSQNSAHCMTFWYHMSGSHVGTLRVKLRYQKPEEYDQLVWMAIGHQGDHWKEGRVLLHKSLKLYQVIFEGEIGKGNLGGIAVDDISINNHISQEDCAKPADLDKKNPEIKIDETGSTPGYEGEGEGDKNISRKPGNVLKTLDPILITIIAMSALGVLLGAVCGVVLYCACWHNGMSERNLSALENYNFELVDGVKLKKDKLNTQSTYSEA
ADAM10 ctr: counter-screen for ADAM17 exosite inhibitors: inhibitors of human ADAM10 | inhibition, % at 6.95 µM | actives 47% (n = 2,900) | recombinant ADAM10, EDANS/DABCYL FRET peptide cleavage, 3 h | shares compounds with ADAM17 inh | AID 743256;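 active means mean inhibition over the triplicate runs exceeds the activity threshold set in the earlier primary screen, cut at about 20% in these data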;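 further: 0% = DMSO wells and 100% = marimastat wells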
ADAM17 confirm: confirmation of inhibitors of human ADAM17. actives 65% (n = 2,900). recombinant ADAM17, EDANS/DABCYL QFRET peptide cleavage. shares compounds with ADAM17 inh. inhibition, % at 6.95 µM. AID 743257;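 active means mean inhibition across replicates above the hit cutoff set in the primary screen, cut at about 8.5% in these data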;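 further: 0% = DMSO wells and 100% = marimastat wells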
* hit, by the source's call; nt = no result given. Shown are actives, neighbours in structure and some others; about 2.9% of the full set was active somewhere.

SMILES	CaV13 FRET inh	Arrestin-AP2 inh	ADAM17 inh	FAS TE block	ADAM10 inh	NRP1-CendR mod	ADAM10 ctr	ADAM17 confirm
COc1cccc(C=NNC(=O)CSc2nc3ccccc3[nH]2)c1O	nt	nt	10*	nt	17	nt	-7	0
CN(C)S(=O)(=O)c1ccc(/C(O)=C2/C(=O)C(=O)N(Cc3cccnc3)C2c2ccco2)cc1 (centres undefined)	nt	4	12*	-6	0	-23	3	2
COc1ccc([N+](=O)[O-])cc1NC(=O)CSc1nc(C)cc(C)n1	-19	-1	5	18	5	-3	nt	nt
COc1ccc(-c2cn[nH]c2-c2ccc(OCc3ccc([N+](=O)[O-])cc3)cc2O)cc1OC	-17	-7	9.8*	12	11	-2	25*	14*
O=C(CSC1CC(=O)N(CCc2ccccc2)C1=O)Nc1ccc(Br)cc1 (centres undefined)	-4	18	9.3*	10	12	-11	10	8
COc1ccc(C)cc1S(=O)(=O)N(C)CC(=O)Nc1ccc2c(c1)OCO2	-7	-13	10*	-7	14	4	5	5
CC(C)C[C@H](NC(=O)c1[nH]cnc1C(=O)Nc1ccccc1)C(=O)OC(C)(C)C	-7	nt	14*	24	27*	-8	40*	20*
Cc1cc(NC(=O)CCSc2ccccc2)ccc1Br	-5	-2	9.2*	34	19	-2	22*	14*
COC(=O)[C@]12C[C@H](CC(=O)NCCC(C)C)C(=O)N(Cc3cccc4ccccc34)C1=C[C@H](COCc1ccccc1)O[C@@H]2C	nt	nt	2	nt	9	nt	nt	nt
Cc1ccc2nc3n(c(=O)c2c1)-c1ccc(Cl)cc1C(=O)NC3Cc1ccccc1 (centres undefined)	-10	nt	11*	nt	2	nt	-9	-1
O=C(Nc1cc(Cl)cc(Cl)c1)N[C@@H]1CC[C@@H](CCNS(=O)(=O)c2cccc(F)c2)O[C@@H]1CO	-5	nt	3	nt	12	-8	nt	nt
Cc1ccc(N(C)S(=O)(=O)c2cccc(C(=O)N3CCN(Cc4ccccc4)CC3)c2)cc1	-8	1	9.3*	11	16	3	12	6
O=C(CCNS(=O)(=O)c1ccccc1C(F)(F)F)NCCCSc1ccccc1	nt	36	8.7*	14	9	0	14	10*
O=C(Nc1ccccc1)C1C2CCC3C(CCC21)C3(Cl)Cl (centres undefined)	-3	-2	8.8*	3	13	17	13	9.6*
CCOC1=C2[C@H](c3ccccc3)N(S(=O)(=O)c3ccc(C)cc3)C[C@H]2n2c(=O)n(-c3ccccc3)c(=O)n2C1	-3	nt	1	41	2	-18	nt	nt
Cc1ccc(S(=O)(=O)N(C)CC(=O)NNC(=O)Cc2ccccc2F)cc1	-5	6	11*	-6	5	1	19	11*
O=C(NCC[C@H]1CC[C@@H](NC(=O)C2CCOCC2)[C@@H](CO)O1)Nc1ccc(Cl)cc1	-5	nt	-3	nt	0	2	nt	nt
COc1ccc(NC(=O)C2=CC(c3ccc(OC)cc3)=NS(=O)(=O)N2C)cc1	8	-4	10*	20	11	9	17	7
O=C(c1ccc(COCC(F)(F)F)o1)N1CCCCCC1	nt	-8	11*	-9	9	2	-4	-2
O=C(NC1CCCCN(Cc2cccc(C(F)(F)F)c2)C1=O)c1ccc(Cl)cc1 (centres undefined)	nt	nt	3	nt	3	nt	nt	nt
COc1ccc2nc(NC(=S)N(C)C)sc2c1	-4	-2	13*	0	6	-2	-10	1
COc1cccc(C2NC(C)(C(=O)O)C3C(=O)N(C(C)C)C(=O)C23)c1O (centres undefined)	15	2	-3	-7	-15	-8	nt	nt
C#CCNC(=O)C[C@H]1C[C@@]2(C(=O)OC)C(=C[C@H](C(C)C)O[C@@H]2C2CC2)N(CCc2ccc(OC)c(OC)c2)C1=O	nt	nt	0	nt	3	nt	nt	nt
CCOc1ccc(NS(=O)(=O)c2cc(OC)ccc2OC)cc1	-9	38	0	-2	7	6	nt	nt
Cc1ccsc1C(=O)NCC(c1cccs1)N1CCOCC1 (centres undefined)	-12	nt	-1	-3	7	-6	nt	nt
SMILES	CaV13 FRET inh	Arrestin-AP2 inh	ADAM17 inh	FAS TE block	ADAM10 inh	NRP1-CendR mod	ADAM10 ctr	ADAM17 confirm
COc1cc(SC)ccc1C(=O)NCCOc1ccc(C)c(C)c1	-5	3	8.8*	22	13	4	19	12*
COc1ccc(S(=O)(=O)N2CCCCCC2)c2ccccc12	nt	nt	4	nt	9	nt	nt	nt
CC(C#N)N1CCN(S(=O)(=O)c2ccc3c(c2)CCC3)CC1 (centres undefined)	-4	-2	2	8	-4	-14	nt	nt
CC(C)c1cccc(-c2csc(C(O)c3ccc(F)c(F)c3)n2)c1 (centres undefined)	-10	nt	11*	27	16	8	24*	15*
O=C(NCCCCc1ccccc1)c1ccccc1	-4	15	-1	-4	4	9	nt	nt
C#CCn1c(S(=O)(=O)Cc2ccc(F)cc2)nc(-c2ccccc2)c1-c1ccccc1	-5	31	8.7*	34	16	2	22*	16*
COCCN1C(=O)[C@H]2C[C@@]13O[C@H](c1ccc(C(F)(F)F)cc1)N=C3C[C@H](c1ccccc1)[C@H]2C	-4	nt	-2	nt	-12	nt	nt	nt
COC(=O)[C@]12C[C@H](CC(=O)N3CCN(C(=O)C4CC4)CC3)C(=O)N(Cc3ccco3)C1=C[C@H](C(C)C)O[C@@H]2C1CC1	nt	nt	-3	nt	-8	nt	nt	nt
CC(C)(C)OC(=O)[C@H](Cc1ccccc1)NCC(=O)OCc1ccc(C(=O)NCc2ccccc2)cc1	nt	nt	8.7*	nt	13	nt	11	8
CCOC(=O)Cn1cnc2sc(C(=O)OC)c(C)c2c1=O	-2	-5	0	-7	3	-5	nt	nt

Screening data (PubChem)
